Several values for one entry are separate records, joined by “and”; a condition that tells them apart may be missing. Equal values may be shown once.
Experiments:
[1] = tested on: Rattus norvegicus; assay: Retention time was measured at equimolar doses to 100 mg/kg ip of piracetam; format: functional, organism-based; set-up: dose 100 mg/kg
How it was run: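 Male Sprague-Dawley rats, 8 per group, ip twice for 2 days, equimolar to 100 mg/kg piracetam. Footshock 720 μA, 15 s; retest 24 h later. For remembering rats, retention time T = T' − T0, light-compartment time at retest minus time at acquisition; mean ± SD, t test.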

[2] = tested on: Rattus norvegicus; assay: Effect of lactam derivative on retention in one-trial passive avoidance test in rats tested at equimolar doses to 100 mg/kg ip of piracetam; format: functional, organism-based; set-up: dose 100 mg/kg; settings: at 100 mg/kg
How it was run: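 Male Sprague-Dawley rats, 250-300 g, 8 per group, dosed ip twice for 2 days, equimolar to 100 mg/kg piracetam. Trained to avoid dark compartment, 720 μA footshock for 15 s; retested 24 h later with grid off. Rats avoiding dark side 0.2-3 min counted as remembering; percent retention.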

[3] = tested on: Mus musculus; assay: Spontaneous motor activity in open field at the dose of 500 mg/kg on mice; format: functional
How it was run: (§1)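 Open-field activity in male and female Swiss mice (22 ± 2 g, 10 per dose), compound given ip in 1% Tween 80 with vehicle-only controls. Tested 15 min after injection: total movements per animal in 5 min, mean ± SD; t test vs vehicle.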

[4] = tested on: Mus musculus; assay: Motor coordination in rotarod test performed (total number of falls in 3 min) at the dose of 500 mg/kg on mice; format: functional
How it was run: (§2)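 Rota-rod motor coordination in Swiss mice (10 per dose, sexes mixed, 22 ± 2 g), dosed ip in 1% Tween 80 against vehicle controls. Falls counted per animal, mean ± SD; t test vs vehicle. The table footer gives 3 min and the method gives a 100 s observation period.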

[5] = tested on: Mus musculus; assay: Motor coordination in rotarod test performed (total number of falls in 3 min) at the dose of 1000 mg/kg on mice (statistical significance test); format: functional; how it was run: as §2
[6] = tested on: Mus musculus; assay: Traction test (times in seconds on the horizontal wire with forelegs) performed at the dose of 1000 mg/kg on mice (statistical significance test); format: functional
How it was run: (§3)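 Boissier–Simon traction test in Swiss mice (5 male plus 5 female per dose, 22 ± 2 g), dosed ip in 1% Tween 80, with vehicle controls. Read-out: time in seconds each mouse stays hanging by its forelegs on a horizontal wire, mean ± SD; t test vs vehicle.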

[7] = tested on: Mus musculus; assay: Maximal Electroshock seizure (% of animals without seizures) at the dose of 500 mg/kg on mice; format: functional
How it was run: (§4)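 Swiss mice (5 male, 5 female per dose, 22 ± 2 g) dosed ip in 1% Tween 80, with vehicle controls. Maximal electroshock set to kill 50% of controls: 60 mA, 0.4 s shock, 0.6 ms pulse width. Read-out: percent of animals without seizures.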

[8] = tested on: Mus musculus; assay: Maximal Electroshock seizure (% of animals without seizures) at the dose of 1000 mg/kg on mice; format: functional
How it was run: (§5)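 Swiss mice of both sexes, 10 per dose, ip in 1% Tween 80. Maximal electroshock set to kill 50% of controls (60 mA, 0.4 s, 0.6 ms pulse width). Mice without seizures counted as protected; percent protected.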

[9] = tested on: Mus musculus; assay: Exploratory activity in hole board at the dose of 1000 mg/kg on mice (statistical significance test); format: functional
How it was run: (§6)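 Swiss inbred mice (male and female, 22 ± 2 g), 10 per dose (5 of each sex), given ip in 1% Tween 80; controls got vehicle only. Boissier–Simon hole board with infrared detection: total holes explored per animal in 5 min, mean ± SD. t test vs vehicle.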

[10] = tested on: Mus musculus; assay: Traction test (times in seconds on the horizontal wire with forelegs) performed at the dose of 500 mg/kg on mice (statistical significance test); format: functional; how it was run: as §3
[11] = tested on: Mus musculus; assay: Spontaneous motor activity in open field at the dose of 1000 mg/kg on mice (statistical significance test); format: functional; how it was run: as §1
[12] = tested on: Mus musculus; assay: Traction test (times in seconds on the horizontal wire with forelegs) performed at the dose of 1000 mg/kg lactam derivatives on mice; format: functional; how it was run: as §3
[13] = tested on: Mus musculus; assay: Traction test (times in seconds on the horizontal wire with forelegs) performed at the dose of 500 mg/kg lactam derivatives on mice; format: functional; how it was run: as §3
[14] = tested on: Mus musculus; assay: Exploratory activity in hole board at the dose of 1000 mg/kg lactam derivatives on mice; format: functional
How it was run: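 Swiss mice of both sexes, 22 ± 2 g, 10 per dose, ip in 1% Tween 80. Hole board (Boissier and Simon); holes explored in 5 min counted by infrared device; mean ± SD.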

[15] = tested on: Mus musculus; assay: Motor coordination in rotarod test performed (total number of falls in 3 min) at the dose of 500 mg/kg lactam derivatives on mice; format: functional; how it was run: as §2
[16] = tested on: Mus musculus; assay: Maximal Electroshock seizure (% of animals without seizures) at the dose of 500 mg/kg lactam derivatives on mice; format: functional; how it was run: as §4
[17] = tested on: Mus musculus; assay: Exploratory activity in hole board at the dose of 500 mg/kg lactum derivatives on mice; format: functional; how it was run: as §6
[18] = tested on: Mus musculus; assay: Motor coordination in rotarod test performed (total number of falls in 3 min) at the dose of 1000 mg/kg lactam derivatives on mice; format: functional; how it was run: as §2
[19] = tested on: Mus musculus; assay: Maximal Electroshock seizure (% of animals without seizures) at the dose of 1000 mg/kg lactam derivatives on mice; format: functional; how it was run: as §5
[20] = tested on: Mus musculus; assay: Spontaneous motor activity in open field at the dose of 1000 mg/kg on mice; format: functional
How it was run: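 Swiss mice, male and female, 22 ± 2 g, 10 per dose (5 each sex). Dosed ip in 1% Tween 80, doses up to 1000 mg/kg. Open field 15 min after injection; total movements in 5 min; mean ± SD, t test.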

[21] = tested on: Rattus norvegicus; assay: Effect of tested at dose of 100 mg/kg in the water- maze test after 30 minutes (day 4); format: functional
[22] = tested on: Rattus norvegicus; assay: Effect of lactam derivatives tested at dose of 100 mg/kg in the water- maze test (day 2); format: functional
How it was run: (§7)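 Male Sprague-Dawley rats, 250-300 g, 10 per group; day 1 selects rats unable to leave the water maze within 5 min. Drug dosed ip twice daily on days 2-4, equimolar to 100 mg/kg piracetam. On day 5, two doses 30 min apart, then transtemporal ECS (60 mA/0.2 s). Mazes run 15, 60, 240 min after shock. Errors (reversals plus wrong entrances) and exit time recorded; mean ± SD, t test.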

[23] = tested on: Rattus norvegicus; assay: Effect of tested at dose of 100 mg/kg in the water- maze test (day 2); format: functional; how it was run: as §7
[24] = tested on: Rattus norvegicus; assay: Effect of tested at dose ofv 100 mg/kg in the water- maze test (day 2); format: functional; how it was run: as §7
[25] = tested on: Mus musculus; assay: Motor coordination in rotarod test performed (total number of falls in 3 min) at the dose of 1000 mg/kg on mice; format: functional
[26] = tested on: Rattus norvegicus; assay: Effect of tested at dose of 100 mg/kg in the water- maze test (day 3); format: functional; how it was run: as §7
[27] = tested on: Rattus norvegicus; assay: Effect of tested at dose of 100 mg/kg in the water- maze test (day 1); format: functional; how it was run: as §7
[28] = tested on: Mus musculus; assay: Traction test (times in seconds on the horizontal wire with forelegs) performed at the dose of 1000 mg/kg on mice; format: functional
How it was run: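 Swiss mice of both sexes, 10 per dose, ip in 1% Tween 80. Boissier and Simon traction test; time spent hanging by forelegs on a horizontal wire, in seconds; mean ± SD.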

[29] = tested on: Rattus norvegicus; assay: Effect of lactam derivatives tested at dose of 100 mg/kg in the water- maze test (day 1); format: functional; how it was run: as §7
[30] = tested on: Rattus norvegicus; assay: Effect of tested at dose of 100 mg/kg in the water- maze test after 60 minutes (day 4); format: functional; how it was run: as §7
[31] = tested on: Rattus norvegicus; assay: Effect of tested at dose of 100 mg/kg in the water- maze test after 15 minutes (day 4); format: functional; how it was run: as §7

Structure (SMILES): CCOC(=O)C1CNC(=O)CC1C(=O)OCC (stereo in doubt; 4) [listing 1 of 2 here]
- Retention time [1]: 44.2 s
- Retention [2]: 100%

Structure (SMILES): CCOC(=O)C1CNC(=O)CC1C(=O)OCC (stereo in doubt; 5) [listing 1 of 2 here]
- Activity [3]: 3025.2
- Activity [4]: 0.8
- Activity [5]: 16.4
- Activity [6]: <7
- Activity [7]: 0%
- Activity [8]: 40%
- Activity [9]: 8.9%
- Activity [10]: 65.1
- Activity [11]: 782

Structure (SMILES): CCOC(=O)C1CNC(=O)CC1C(=O)OCC (stereo in doubt; 4) [listing 2 of 2 here]
- Activity [3]: 3410.5
- Activity [12]: 112.8
- Activity [13]: 75.8
- Activity [14]: 20
- Activity [15]: 1
- Activity [16]: 0%
- Activity [17]: 20.4
- Activity [18]: 3.3
- Activity [19]: 0%
- Activity [20]: 2522

Structure (SMILES): NC(=O)CN1CCCC1=O [PIRACETAM]
- No. of errors [21]: 2.1
- Speed of performance [21]: 235.7
- No. of errors [22]: 7.2 and 8.1
- Speed of performance [23]: 291.5
- Retention time [1]: 43.2 s
- Activity [14]: 19.6
- Speed of performance [24]: 282.7
- Retention [2]: 100%
- Activity [25]: 1.7
- No. of errors [26]: 3.5 and 5
- Speed of performance [26]: 249 and 250.1
- No. of errors [27]: 7.6 and 9.1
- Activity [28]: 79.9
- Speed of performance [29]: 272.2 and 265
- No. of errors [30]: 3.6
- Speed of performance [30]: 197.6
- Activity [8]: 0%
- No. of errors [31]: 3.2
- Speed of performance [31]: 251
- Activity [20]: 3764.3

Structure (SMILES): CCOC(=O)C1CNC(=O)CC1C(=O)OCC (stereo in doubt; 5) [listing 2 of 2 here]
- Retention time [1]: 47.2 s
- Retention [2]: 100%

From ChEMBL document CHEMBL1124006, “Synthesis and cognition activating properties of some mono- and bicyclic lactam derivatives” (1988)
